Results from ChEMBL document CHEMBL1149675, “Structure-activity relationship of chalcones and related derivatives as ligands for detecting of beta-amyloid plaques in the brain” (Bioorg Med Chem, 2007).
The source made the active and inactive calls. No cut-off for these calls is given here.

Experiments:
[1] = Displacement of [125I]DMIC from amyloid beta 1-42 aggregates; set-up: species or system Homo sapiens
Brain [2] = test: Biodistribution in ddY mouse brain at 4.2 to 6.3 kBq, iv after 2 mins; format: ADME, organism-based; conditions: in vivo
Method in brief: (§1)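 [125I]-labelled ligand in saline with 10% ethanol, given by tail-vein injection to normal ddY mice (5 weeks old, 23–25 g). Mice killed at set times post-injection. Organs removed and weighed, radioactivity gamma-counted, expressed as % injected dose per gram. Mean (SD) of five mice per time point.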

Brain [3] = test: Biodistribution in ddY mouse brain at 4.2 to 6.3 kBq, iv after 10 mins; format: ADME, organism-based; conditions: in vivo; method in brief: as §1
Brain [4] = test: Biodistribution in ddY mouse brain at 4.2 to 6.3 kBq, iv after 60 mins; format: ADME, organism-based; conditions: in vivo, 1 h; method in brief: as §1
Brain [5] = test: Biodistribution in ddY mouse brain at 4.2 to 6.3 kBq, iv after 30 mins; format: ADME, organism-based; conditions: in vivo, 0.5 h; method in brief: as §1
Mus musculus = organism: Mus musculus; test: Binding affinity for beta amyloid plaques in Alzheimer's mouse model brain
Method in brief: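 Paraffin sections, 5 µm, of formaldehyde-fixed Alzheimer's model mouse brain. Deparaffinised, held in PBS 30 min, stained with compound at 100 µM in 50% ethanol, washed in PBS 15 min, then mounted. Fluorescence read by confocal microscopy at 458 excitation and 540–580 emission. Serial sections immunostained for β-amyloid with DAB.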

Ki [1]	SMILES	further results
2650 nM	CN(C)c1ccc(/C=C/C(=O)c2ccc(Br)o2)s1	
13.3 nM	CN(C)c1ccc(C(=O)/C=C/c2ccc(I)cc2)cc1	
198 nM	CNc1ccc(C(=O)/C=C/c2ccc(Br)s2)cc1	
102 nM	O=C(/C=C/c1cccs1)c1ccc(I)cc1	
> 10000 nM	O=C(/C=C/c1nccs1)c1ccc(I)cc1	
137 nM	CN(C)c1ccc(/C=C/C(=O)c2ccc(I)s2)s1	
248 nM	Nc1ccc(C(=O)/C=C/c2ccc(I)cc2)cc1	
93 nM	O=C(/C=C/c1ccsc1)c1ccc(I)cc1	
797 nM	O=C(/C=C/c1ncc[nH]1)c1ccc(I)cc1	
1130 nM	CN(C)c1ccc(/C=C/C(=O)c2ccc(I)cc2)o1	
113 nM	CN(C)c1ccc(/C=C/C(=O)c2ccc(I)cc2)s1	
1610 nM	CN(C)c1ccc(/C=C/C(=O)c2ccc(I)s2)o1	

Continued, compound first:

SMILES	Ki [1]	further results
CN(C)c1ccc(/C=C/C(=O)c2ccc(Br)o2)cc1	126 nM	
Nc1ccc(C(=O)/C=C/c2ccc(Br)s2)cc1	476 nM	
CN(C)c1ccc(/C=C/C(=O)c2ccc([125I])s2)cc1		Drug uptake (Brain [2]): 2.46 % ID/g; Drug uptake (Brain [3]): 0.75 % ID/g; Drug uptake (Brain [4]): 0.21 % ID/g; Drug uptake (Brain [5]): 0.31 % ID/g
CNc1ccc(C(=O)/C=C/c2ccc(I)cc2)cc1	23.9 nM	
O=C(/C=C/c1ccccc1)c1ccc(I)cc1	151 nM	
CN(C)c1ccc(/C=C/C(=O)c2ccc(Br)o2)o1	> 10000 nM	
O=C(/C=C/c1ccoc1)c1ccc(I)cc1	125 nM	
Nc1ccc(/C=C/C(=O)c2ccc(I)s2)cc1	121 nM	
Nc1c(/N=N/c2ccc(-c3ccc(/N=N/c4cc(S(=O)(=O)O)c5ccccc5c4N)cc3)cc2)cc(S(=O)(=O)O)c2ccccc12 [CONGO RED]	> 10000 nM	
CN(C)c1ccc(C(=O)/C=C/c2ccc(Br)s2)cc1	106 nM	
Cc1ccc2c(c1)sc(-c1ccc(N(C)C)cc1)[n+]2C [THIOFLAVIN T]	> 10000 nM	
O=C(/C=C/c1ccco1)c1ccc(I)cc1	908 nM	
CN(C)c1ccc(/C=C/C(=O)c2ccc(I)s2)cc1	3.9 nM	Activity (Mus musculus): Active
CNc1ccc(/C=C/C(=O)c2ccc(I)s2)cc1	14.1 nM	
